The subject of data set [1] is Bacillus subtilis. In words: Bactericidal activity against Bacillus subtilis DSM 347 after 24 hrs. Type of data set: functional. The settings on record: DSM 347, 24 h. The method, boiled down:
(§1)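 MBC: after the 17 h LB broth dilution growth assay (1.6 x 10^6 cells/ml, 37°C, shaking), 200 µl from wells at or above the MIC was spread on LB agar. Plates were incubated 24 h at 37°C and colonies counted. MBC is the lowest concentration giving no colonies. Triplicate.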

The subject of data set [2] is Escherichia coli. In words: Antimicrobial activity against Escherichia coli DH5[alpha] after 17 hrs. Type of data set: functional. The method, boiled down: (§2)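 Mid-log cells (OD600 0.4 to 0.5, grown in LB at 37°C, 180 rpm) in LB at 1.6 x 10^6 cells/ml. Soluble peptides were tested in microtiter wells at 100 to 0.05 µM (twofold dilutions). Resin-bound peptides were tested in tubes at 0.5 to 80 mg/ml resin with horizontal shaking. Incubation 37°C, 180 rpm; A600 read at 17 h; triplicate. Resin MICs were converted to mM using peptide loading per mg resin.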

For data set [3], the system named is Escherichia coli. Nature of the data set: Bactericidal activity against Escherichia coli DH5[alpha] after 24 hrs. Type of data set: functional. In outline: as §1
Data set [4] in a line: Cytotoxicity against human RBC assessed as hemolytic activity after 30 mins by spectrophotometry. The class given is cell-based. The settings on record: erythrocyte, 0.5 h. In outline:
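Human RBCs were washed in 10 mM Tris, 150 mM NaCl, pH 7.4 and incubated at 2.5 x 10^8 cells/ml with peptide in 1 ml buffer for 30 min with gentle shaking. Samples were ice-cooled and centrifuged (2,000 x g, 4°C, 5 min); supernatant was diluted in 0.5% NH4OH and read at OD540. 0.5% NH4OH served as 100% lysis. EC25 was taken from dose-response curves.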

Data set [5] concerns Bacillus subtilis. In words: Antimicrobial activity against Bacillus subtilis DSM 347 after 17 hrs. The class given is functional. The settings on record: DSM 347, 17 h. The method, boiled down:
as §2

Converted amounts (≈) assume the structure as drawn. Where a SMILES comes first, the peptide text is derived from it.

What is called MBC is the smallest concentration meeting the test's criterion for killing. For orientation: MIC means the smallest concentration in the dilution series that meets the test's criterion for growth inhibition. High values mean a less susceptible organism, low ones a more susceptible organism. As usually defined, the EC25 is the concentration needed for an effect of 25%. Turning to `CC(C)C[C@H](NC(=O)[C@H](C)NC(=O)[C@H](CCCCN)NC(=O)[C@H](CC(C)C)NC(=O)[C@H](C)NC(=O)[C@H](CC(C)C)NC(=O)[C@H](CCCCN)NC(=O)[C@H](CC(C)C)NC(=O)[C@H](C)NC(=O)[C@H](CC(C)C)NC(=O)[C@@H](N)CCCCN)C(=O)N[C@@H](CCCCN)C(=O)N[C@@H](C)C(=O)N[C@@H](C)C(=O)N[C@@H](CC(C)C)C(=O)N[C@@H](CCCCN)C(=O)N[C@@H](CC(C)C)C(=O)N[C@@H](C)C(N)=O`, the MBC in the data set with Bacillus subtilis [1] was found to be 0.8 µM (≈ 1.5 µg/mL); with Escherichia coli [3] it was 1.6 µM (≈ 3 µg/mL). The MIC against Escherichia coli [2] came out at 1.6 µM (≈ 3 µg/mL); with Bacillus subtilis [5] it was 0.8 µM (≈ 1.5 µg/mL). Also, the EC25 in data set [4] turned out to be 13.1 µM.
As for `CC(=O)N[C@@H](CCCCN)C(=O)N[C@@H](CC(C)C)C(=O)N[C@@H](C)C(=O)N[C@@H](CC(C)C)C(=O)N[C@@H](CCCCN)C(=O)N[C@@H](CC(C)C)C(=O)N[C@@H](C)C(=O)N[C@@H](CC(C)C)C(=O)N[C@@H](CCCCN)C(=O)N[C@@H](C)C(=O)N[C@@H](CC(C)C)C(=O)N[C@@H](CCCCN)C(=O)N[C@@H](C)C(=O)N[C@@H](C)C(=O)N[C@@H](CC(C)C)C(=O)N[C@@H](CCCCN)C(=O)N[C@@H](CC(C)C)C(=O)N[C@@H](C)C(N)=O`, the MBC with Bacillus subtilis [1] was determined as 0.8 µM (≈ 1.53 µg/mL); against Escherichia coli [3], 12.5 µM (≈ 24 µg/mL). Also, the MIC against Escherichia coli [2] worked out at 12.5 µM (≈ 24 µg/mL); in the data set on Bacillus subtilis [5], 0.8 µM (≈ 1.53 µg/mL). The EC25 in data set [4] came out at 9.1 µM.
Regarding `CC[C@H](C)[C@H](NC(=O)CNC(C)=O)C(=O)NCC(=O)N[C@@H](CCCCN)C(=O)N[C@@H](Cc1ccccc1)C(=O)N[C@H](C(=O)N[C@@H](Cc1cnc[nH]1)C(=O)N[C@@H](C)C(=O)N[C@H](C(=O)N[C@@H](CCCCN)C(=O)N[C@@H](CCCCN)C(=O)N[C@@H](Cc1c[nH]c2ccccc12)C(=O)NCC(=O)N[C@@H](CCCCN)C(=O)N[C@H](C(=O)N[C@@H](Cc1ccccc1)C(=O)N[C@H](C(=O)NCC(=O)N[C@@H](CCC(=O)O)C(=O)N[C@H](C(=O)N[C@@H](C)C(=O)N[C@@H](CCCCN)C(=O)N[C@@H](CO)C(N)=O)[C@@H](C)CC)[C@@H](C)CC)[C@@H](C)O)C(C)C)[C@@H](C)CC` (Ac-GIGKFIHAVKKWGKTFIGEIAKS-NH2), the figures for the MBC in the data set on Bacillus subtilis [1] and against Escherichia coli [3] were 1.6 µM (≈ 4.09 µg/mL) and 3.1 µM (≈ 7.93 µg/mL), respectively. For the same molecule, the figures for the MIC in the data set with Escherichia coli [2] and in the data set with Bacillus subtilis [5] were 3.1 µM (≈ 7.93 µg/mL) and 1.6 µM (≈ 4.09 µg/mL), respectively. For the same molecule, the EC25 in data set [4] is more than 400 µM.
As for `CC[C@H](C)[C@H](NC(=O)CN)C(=O)NCC(=O)N[C@@H](CCCCN)C(=O)N[C@@H](Cc1ccccc1)C(=O)N[C@H](C(=O)N[C@@H](Cc1cnc[nH]1)C(=O)N[C@@H](C)C(=O)N[C@H](C(=O)N[C@@H](CCCCN)C(=O)N[C@@H](CCCCN)C(=O)N[C@@H](Cc1c[nH]c2ccccc12)C(=O)NCC(=O)N[C@@H](CCCCN)C(=O)N[C@H](C(=O)N[C@@H](Cc1ccccc1)C(=O)N[C@H](C(=O)NCC(=O)N[C@@H](CCC(=O)O)C(=O)N[C@H](C(=O)N[C@@H](C)C(=O)N[C@@H](CCCCN)C(=O)N[C@@H](CO)C(N)=O)[C@@H](C)CC)[C@@H](C)CC)[C@@H](C)O)C(C)C)[C@@H](C)CC` (H-GIGKFIHAVKKWGKTFIGEIAKS-NH2), the MBC against Bacillus subtilis [1] was 1.6 µM (≈ 4.02 µg/mL); with Escherichia coli [3], 0.8 µM (≈ 2.01 µg/mL). Further, the MIC against Escherichia coli [2] was 0.8 µM (≈ 2.01 µg/mL); in the data set with Bacillus subtilis [5], 1.6 µM (≈ 4.02 µg/mL). Moreover, the EC25 in data set [4] was 334 µM.

These data come from ChEMBL document CHEMBL1629652, “Immobilization reduces the activity of surface-bound cationic antimicrobial peptides with no influence upon the activity spectrum” (Antimicrob Agents Chemother, 2009).
